Assay results: ChEMBL document CHEMBL4680109, “A road map for prioritizing warheads for cysteine targeting covalent inhibitors” (Eur J Med Chem, 2018)
Counter-ions that a name gives are not always drawn.

Experiments:
[1] = target: Cathepsin B (Homo sapiens) (UniProt P07858); experiment: Inhibition of recombinant cathepsin B (unknown origin) exopeptidase activity expressed in Escherichia coli assessed as residual activity at 100 uM using Abz-GIVRAK(Dnp)-OH as substrate preincubated for 30 mins under shaking in presence of 5 mM cysteine followed by substrate addition relative to control
[2] = Inhibition of recombinant cathepsin X (unknown origin) expressed in Pichia pastoris assessed as residual activity at 100 uM using Abz-Fek(Dnp)-OH as substrate preincubated for 30 mins under shaking in presence of 5 mM cysteine followed by substrate addition relative to control; conditions: Homo sapiens
[3] = tested on: Escherichia coli; experiment: Inhibition of Escherichia coli MurA assessed as residual activity at 100 uM using UNAG and PEP as substrate preincubated for 30 mins in presence of UNAG followed by PEP addition and measured after 15 mins by malachite green colorimetric assay relative to control; conditions: time 45.0 min
[4] = Inhibition of Staphylococcus aureus MurA expressed in Escherichia coli using UNAG and PEP as substrate preincubated for 30 mins in presence of UNAG followed by PEP addition and measured after 15 mins by malachite green colorimetric assay
Outline: (§1)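 IC50 from MurA (E. coli or S. aureus) residual activities at seven compound concentrations. Conditions: 30 min preincubation with UNAG at 37 °C, then PEP, 15 min at 37 °C, in 50 mM Hepes pH 7.8, 0.005% Triton X-114 and 5% DMSO. Malachite green read at 650 nm. Values are means of duplicates.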

[5] = target: Cathepsin B (Homo sapiens) (UniProt P07858); experiment: Inhibition of recombinant cathepsin B (unknown origin) endopeptidase activity expressed in Escherichia coli assessed as residual activity at 100 uM using Z-RR-AMC as substrate preincubated for 30 mins under shaking in presence of 5 mM cysteine followed by substrate addition relative to control
[6] = tested on: Escherichia coli; experiment: Inhibition of Escherichia coli MurA assessed as residual activity at 100 uM using UNAG and PEP as substrate preincubated for 30 mins in presence of UNAG followed by PEP addition and measured after 15 mins in presence of 5 mM cysteine by malachite green colorimetric assay relative to control; conditions: time 45.0 min
Outline: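 MurA from E. coli, with the enzyme diluted in Hepes pH 7.8 containing cysteine (15 mM in buffer, giving 5 mM in incubation). Preincubated with UNAG and compound for 30 min at 37 °C, then PEP added and reacted 15 min at 37 °C. Phosphate read by malachite green at 650 nm. Duplicates; residual activity is versus DMSO control.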

[7] = Inhibition of Escherichia coli MurA using UNAG and PEP as substrate preincubated for 30 mins in presence of UNAG followed by PEP addition and measured after 15 mins by malachite green colorimetric assay; outline: as §1
[8] = tested on: Staphylococcus aureus; experiment: Inhibition of Staphylococcus aureus MurA expressed in Escherichia coli assessed as residual activity at 100 uM using UNAG and PEP as substrate preincubated for 30 mins in presence of UNAG followed by PEP addition and measured after 15 mins by malachite green colorimetric assay relative to control; conditions: time 45.0 min
[9] = tested on: Escherichia coli; experiment: Inhibition of Escherichia coli MurA assessed as residual activity at 1 mM using UNAG and PEP as substrate preincubated for 30 mins in presence of UNAG followed by PEP addition and measured after 15 mins by malachite green colorimetric assay relative to control; conditions: time 45.0 min
[10] = tested on: Escherichia coli; experiment: Inhibition of Escherichia coli MurA assessed as residual activity at 250 uM using UNAG and PEP as substrate preincubated for 30 mins in presence of UNAG followed by PEP addition and measured after 15 mins by malachite green colorimetric assay relative to control; conditions: time 45.0 min
[11] = Drug degradation in pH 7.4 PBS buffer at 100 uM measured up to 24 hrs by LC-MS/MS analysis; assay type: physicochemical; conditions: pH 7.4, 24 h
[12] = tested on: Escherichia coli; experiment: Inhibition of Escherichia coli MurA assessed as residual activity at 25 uM using UNAG and PEP as substrate preincubated for 30 mins in presence of UNAG followed by PEP addition and measured after 15 mins by malachite green colorimetric assay relative to control

| Structure (SMILES) | Activity [1] | Activity [2] | Activity [3] | IC50 [4] | Activity [5] | Activity [6] | IC50 [7] | Activity [8] | Activity [9] | Activity [10] | Stabilty [11] | Activity [12] |
| --- | --- | --- | --- | --- | --- | --- | --- | --- | --- | --- | --- | --- |
| Cc1ccc(S)cc1 | 67% | 100% | 6% | 7.83 µM | 100% | 94% | 1.25 µM | 23% |  |  |  |  |
| COc1cc(NC(=O)CCl)cc(OC)c1 | 87% | 84% | 61% |  | 90% | 96% |  | 52% |  |  |  |  |
| O=C(CCl)Nc1ccccc1 | 88% | 99% | 100% |  | 100% | 95% |  | 59% |  |  |  |  |
| C=CC(=O)Nc1cc(C(F)(F)F)cc(C(F)(F)F)c1 |  | 92% |  |  |  | 100% | 164 µM | 72% | 86% |  |  |  |
| CCOC(=O)C#CC(F)(F)F | 89% | 99% | 15% | 47 µM | 100% | 98% | 24 µM | 31% |  | 100% |  |  |
| S=C=Nc1ccccc1 [PHENYLISOTHIOCYANATE] | 98% | 67% | 53% |  | 100% | 91% | 90 µM | 75% |  |  |  |  |
| CCOC(=O)C#Cc1ccccc1 | 70% | 92% | 75% |  | 85% | 99% |  | 67% |  |  |  |  |
| S=C=NCc1ccccc1 [BENZYL ISOTHIOCYANATE] | 18% | 22% | 3% |  | 75% | 100% | 3.7 µM | 41% |  |  |  |  |
| COc1cc2c(cc1OC)CN(C(=O)CCl)CC2 |  | 97% | 61% | 171 µM |  | 98% | 141 µM | 54% |  |  |  |  |
| C/C=C/C(=O)OC | 97% | 84% | 41% |  | 100% | 96% | 227 µM | 66% |  |  |  |  |
| FC(F)(F)c1cccc(N=C=S)c1 | 97% | 87% | 3% | 53 µM | 100% | 99% | 28 µM | 9% |  |  |  |  |
| C=CC(=O)N1CCC(Cc2ccccc2)CC1 |  |  |  |  |  |  |  |  |  |  | Unstable |  |
| O=C1C=CC(=O)N1C1CCCCC1 | 89% | 96% | 1% | 0.652 µM | 96% | 100% | 0.554 µM | 0.3% |  |  |  | 85% |
| COC(=O)/C=C/C(=O)OC [DIMETHYL FUMARATE] | 100% | 89% | 50% |  | 100% | 90% | 172 µM | 82% | 88% |  |  |  |
| C/C=C/C#N | 87% | 90% | 100% |  | 100% | 100% |  | 97% |  |  |  |  |
| C/C=N/Nc1cc2ccccc2cn1 | 100% | 79% | 99% |  | 100% | 100% |  | 54% |  |  |  |  |
| O=c1[nH]sc2ccccc12 | 96% | 100% | 2% | 0.926 µM | 100% | 99% | 1.1 µM | 0% |  |  |  |  |
| COc1ccccc1C(=O)CBr | 55% | 74% | 3% | 1.82 µM | 90% | 100% | 0.384 µM | 4% |  |  |  |  |
| CC#CC(=O)OCC | 84% | 96% | 82% |  | 96% | 100% |  | 91% |  |  |  |  |
| O=C1C=CC(=O)N1Cc1ccccc1 | 87% | 96% | 2% | 1.04 µM | 100% | 99% | 0.565 µM | 0% |  |  |  |  |
| O=C(CCl)N1CCC(Cc2ccccc2)CC1 |  |  |  |  | 78% | 99% |  | 55% |  |  |  |  |
| C[C@@H]1O[C@@H]1P(=O)(O)O |  |  |  |  |  |  |  |  |  |  |  | 3% |
| O=C(CBr)c1ccccc1 | 27% | 75% | 2% |  | 83% | 94% |  | 7% |  |  |  |  |
| N#C/C=C/C(F)(F)F | 88% | 86% | 47% |  | 100% | 100% | 95 µM | 81% | 100% |  |  |  |
| COc1ccc(N=C=S)cc1 | 99% | 55% | 33% |  | 100% | 94% | 45 µM | 91% |  |  |  |  |
| O=C(CCl)c1ccccc1 [PHENACYL CHLORIDE] | 34% | 86% | 3% | 3.02 µM | 63% | 93% | 2.25 µM | 7% |  |  |  |  |
| C=CS(=O)(=O)c1ccccc1 [(ETHENYLSULFONYL)BENZENE] | 87% | 93% | 12% | 34 µM | 100% | 96% | 15 µM | 30% |  |  |  |  |
| O=C(CCl)Nc1cc(C(F)(F)F)cc(C(F)(F)F)c1 |  | 96% |  | 100 µM | 75% | 80% | 75 µM | 96% |  |  |  |  |
